Drawing on BindingDB's records for doi:10.1021/acs.jmedchem.6b00914 (Amri, 2016), this text covers IC50 for 1 compound.

The experiment has as its target T1, Sodium- and chloride-dependent glycine transporter 2 (Homo sapiens, UniProt Q9Y345).
T1 sequence (Q9Y345 whole entry): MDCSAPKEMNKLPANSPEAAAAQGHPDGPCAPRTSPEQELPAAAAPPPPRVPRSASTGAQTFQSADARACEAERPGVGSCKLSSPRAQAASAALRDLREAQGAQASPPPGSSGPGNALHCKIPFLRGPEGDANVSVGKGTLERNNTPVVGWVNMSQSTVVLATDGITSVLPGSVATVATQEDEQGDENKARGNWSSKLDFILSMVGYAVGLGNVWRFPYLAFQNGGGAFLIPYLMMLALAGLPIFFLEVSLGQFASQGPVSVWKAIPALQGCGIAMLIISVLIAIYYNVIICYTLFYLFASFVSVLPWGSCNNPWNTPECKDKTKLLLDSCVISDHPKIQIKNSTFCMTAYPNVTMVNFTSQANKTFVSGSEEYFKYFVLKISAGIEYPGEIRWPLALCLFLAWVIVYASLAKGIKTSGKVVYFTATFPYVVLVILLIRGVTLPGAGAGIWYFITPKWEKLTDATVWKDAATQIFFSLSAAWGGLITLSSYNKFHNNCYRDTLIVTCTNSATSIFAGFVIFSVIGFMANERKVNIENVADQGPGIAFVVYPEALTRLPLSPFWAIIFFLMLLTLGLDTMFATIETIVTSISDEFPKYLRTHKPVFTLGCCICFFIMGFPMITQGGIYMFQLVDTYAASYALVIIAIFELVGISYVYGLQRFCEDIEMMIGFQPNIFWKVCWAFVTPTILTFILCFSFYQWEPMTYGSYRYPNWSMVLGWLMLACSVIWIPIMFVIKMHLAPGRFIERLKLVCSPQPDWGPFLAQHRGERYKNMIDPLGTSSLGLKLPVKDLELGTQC
The experiment can be described thus: Inhibition of human glycine transporter-2 expressed in HEK293 cells assessed as reduction in [14C]glycine uptake preincubated for 10 mins followed by [14C]glycine addition measured after 3 hrs by scintillation proximity assay. The gist of the method: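 HEK293 cells stably transfected with GlyT-2 (Geneticin-selected polyclonal population) were plated on poly-L-lysine-coated plates in DMEM/10% FBS and incubated overnight. The [¹⁴C]glycine uptake SPA was then run as for JAR cells: uptake buffer, 10 min room-temperature preincubation, 3 h incubation at 37 °C.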

The IC50 is the point on the concentration scale where inhibition reaches its midpoint.

With `CC(NC(=O)c1ccc(C(F)(F)F)cc1Cl)C1(N2CCN(S(=O)(=O)c3cn(C)nn3)CC2)CCC(F)(F)CC1` (stereo unspecified), the IC50 was over 75 µM.
